Several values for one entry are separate records, joined by “and”; a condition that tells them apart may be missing. Equal values may be shown once.
Tests used:
Rattus norvegicus [1] = assay: Hypolipidemic activity was assessed by measuring cholesterol in Sprague-Dawley male rats at 200 mg/kg; assay type: functional
How it was run: (§1)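 Male Sprague-Dawley rats (185-g mean bodyweight) on a normal diet were dosed orally for 4 consecutive days at 50 mg/kg or 200 mg/kg. They were fasted 18 h, and blood was drawn from the abdominal aorta 24 h after the last dose. Serum total cholesterol, triglycerides (mg/100 mL) and lipoprotein α-cholesterol (% of total cholesterol) were measured. Groups of 10–40 rats were compared with controls by Student's t test.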

Rattus norvegicus [2] = assay: Hypolipidemic activity was assessed by measuring alpha-cholesterol in Sprague-Dawley male rats at 200 mg/kg; assay type: functional; how it was run: as §1
[3] = (§2) Compound was evaluated for the dose that causes […] in Sprague-Dawley male rats; assay type: ADME, organism-based; settings: rat, in vivo
Rattus norvegicus [4] = assay: Hypolipidemic activity was assessed by measuring triglycerides in Sprague-Dawley male rats at 200 mg/kg; assay type: functional; how it was run: as §1
Rattus norvegicus [5] = assay: Hypolipidemic activity was assessed by measuring cholesterol in Sprague-Dawley male rats at 50 mg/kg; assay type: functional; how it was run: as §1
Rattus norvegicus [6] = assay: Hypolipidemic activity was assessed by measuring alpha-cholesterol in Sprague-Dawley male rats at 50 mg/kg; assay type: functional; how it was run: as §1
Rattus norvegicus [7] = species on record: Rattus norvegicus; assay: as §2; assay type: functional
Rattus norvegicus [8] = species on record: Rattus norvegicus; assay: Compound dose that causes […] in Sprague-Dawley male rats; assay type: functional
Rattus norvegicus [9] = assay: Hyperlipidemic activity was assessed by measuring liver weight in Sprague-Dawley male rats at 50 mg/kg; assay type: functional
How it was run: (§3)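 Sprague-Dawley rats were fed the hyperlipidemic Nath's diet for 15 days and dosed orally at 50 or 200 mg/kg, or at 6.25, 12.5 and 25 mg/kg on a diet with 0.5% cholesterol and cholic acid. After an 18-h fast they were killed on day 16, 24 h after the last dose. Serum total cholesterol and triglycerides were assayed, and liver weight was expressed per 100 g bodyweight. Groups were compared with Nath's-diet controls by Student's t test.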

Rattus norvegicus [10] = assay: Hypolipidemic activity was assessed by measuring liver weight in Sprague-Dawley male rats at 50 mg/kg; assay type: functional
Rattus norvegicus [11] = assay: Hyperlipidemic activity was assessed by measuring triglycerides in Sprague-Dawley male rats at 50 mg/kg; assay type: functional; how it was run: as §3
Rattus norvegicus [12] = assay: Hypolipidemic activity was assessed by measuring body weight in F 344 rats at 20 mg/kg
Rattus norvegicus [13] = assay: Hypolipidemic activity was assessed in Variation of the liver enzyme catalase was expressed as units per mg of protein in F 344 rats at 20 mg/kg
[14] = Evaluated for the dose that causes 50 % lethality in Sprague-Dawley male rats; assay type: ADME, organism-based; settings: rat, in vivo
Rattus norvegicus [15] = assay: Hypolipidemic activity was assessed by measuring liver weight in Sprague-Dawley male rats at 200 mg/kg; assay type: functional; how it was run: as §3
Rattus norvegicus [16] = assay: Hypolipidemic activity was assessed by measuring triglycerides in Sprague-Dawley male rats at 50 mg/kg; assay type: functional; how it was run: as §1
Rattus norvegicus [17] = assay: Hyperlipidemic activity was assessed by measuring triglycerides in Sprague-Dawley male rats at 200 mg/kg; assay type: functional; how it was run: as §3
Rattus norvegicus [18] = assay: Hyperlipidemic activity was assessed by measuring cholesterol in Sprague-Dawley male rats at 200 mg/kg
Rattus norvegicus [19] = assay: Hypolipidemic activity was assessed in Variation of palmitoyl-CoA oxide (umol/min mg) in F 344 rats at 20 mg/kg
Rattus norvegicus [20] = assay: Hypolipidemic activity was assessed in Variation of the enoyl-CoA oxide (umol/min mg) in F 344 rats at 20 mg/kg
Rattus norvegicus [21] = assay: Hypolipidemic activity was assessed in Variation of the liver enzyme catalase was expressed as units per mg of protein. in F 344 rats at 20 mg/kg
Rattus norvegicus [22] = assay: Hypolipidemic activity was assessed in Variation of the carnitine acetyl transferase was expressed as units per mg of protein in F 344 rats at 20 mg/kg
Rattus norvegicus [23] = assay: Hyperlipidemic activity was assessed by measuring cholesterol in Sprague-Dawley male rats at 50 mg/kg; assay type: functional; how it was run: as §3
Rattus norvegicus [24] = assay: Hypolipidemic activity was assessed inVariation of the enoyl-CoA oxide (umol/min mg) in F 344 rats at 20 mg/kg
Rattus norvegicus [25] = assay: Hypolipidemic activity was assessed in variation of palmitoyl-CoA oxide (umol/min mg) in F 344 rats at 20 mg/kg
Rattus norvegicus [26] = assay: Hypolipidemic activity was assessed in variation of the liver enzyme catalase was expressed as units per mg of protein in F 344 rats at 20 mg/kg
[27] = dose 20 mg/kg, in the assay text read “F 344 rats at 20 mg/kg” for “Sprague-Dawley male rats at 50 mg/kg”

Cc1cccc(N(C)c2cc(Cl)nc(N(C)C)n2)c1C
Cholesterol (Rattus norvegicus [1]): 63.2 mg 100ml-1 | Alpha-cholesterol (Rattus norvegicus [2]): 90% | LD50 [3]: < 2500 mg/kg | Triglycerides (Rattus norvegicus [4]): 89.8 mg/100 mL

Cc1cccc(Nc2nc(Cl)nc(N(C)CC(=O)O)n2)c1C
Cholesterol (Rattus norvegicus [1]): 76.8 mg 100ml-1 | Alpha-cholesterol (Rattus norvegicus [2]): 79.8% | LD50 [3]: 1220 mg/kg | Triglycerides (Rattus norvegicus [4]): < 74.6 mg/100 mL

CN(C)c1nc(Cl)nc(N(C)C)n1
Cholesterol (Rattus norvegicus [5]): 84.8 mg 100ml-1 | Alpha-cholesterol (Rattus norvegicus [6]; dose 50 mg/kg): 70%

CCOc1nc(Nc2cccc(C)c2C)nc(SCC(=O)O)n1
Cholesterol (Rattus norvegicus [7]): 1054.8 mg 100ml-1 | Cholesterol (Rattus norvegicus [1]): 70.3 mg 100ml-1 | Alpha-cholesterol (Rattus norvegicus [2]): <82.2% | LD50 (Rattus norvegicus [8]): 1120 mg/kg | Liver weight (Rattus norvegicus [9]): 6.53 g 100g-1 | Liver weight (Rattus norvegicus [10]; [27]): 3.1 g (100g of body weight)-1 | Triglycerides (Rattus norvegicus [4]): < 76.1 mg/100 mL | Triglycerides (Rattus norvegicus [11]): <214.3 mg 100ml-1 | Body weight (Rattus norvegicus [12]): 248 g | Catalase (Rattus norvegicus [13]): 50 U/mg protein

CN(C)c1cc(Cl)nc(N(C)C)n1
Cholesterol (Rattus norvegicus [5]): <103.7 mg 100ml-1 | Alpha-cholesterol (Rattus norvegicus [6]; dose 200 mg/kg, in the assay text read “200 mg/kg” for “50 mg/kg”): 75.7% | LD50 [14]: < 2500 mg/kg

CN(C)c1cc(Cl)nc(SCC(=O)O)n1
Cholesterol (Rattus norvegicus [5]; 50 mg/kg): <62.5 mg 100ml-1 and <69.4 mg 100ml-1 | Alpha-cholesterol (Rattus norvegicus [6]; dose 50 mg/kg): 81.7% and 72.2% | LD50 [14]: < 2500 mg/kg

Cc1cccc(Nc2cc(Cl)nc(N(C)C)n2)c1C [LODINIXIL]
Cholesterol (Rattus norvegicus [5]): 57.8 mg 100ml-1 | Alpha-cholesterol (Rattus norvegicus [6]; dose 50 mg/kg): 69.6% | LD50 [14]: < 2500 mg/kg | Liver weight (Rattus norvegicus [15]): 5.97 g 100g-1 | Liver weight (Rattus norvegicus [10]; [27]): 3.9 g (100g of body weight)-1 | Triglycerides (Rattus norvegicus [16]): 96.5 mg/100 mL | Triglycerides (Rattus norvegicus [17]): <182 mg 100ml-1 | Body weight (Rattus norvegicus [12]): 268 g | Cholesterol (Rattus norvegicus [18]): 771 mg 100ml-1 | Palmitoyl-CoA oxid (Rattus norvegicus [19]): 0.015 µM/min/mg | Enoyl-CoA hydratase (Rattus norvegicus [20]): 3.8 µM/min/mg | Catalase (Rattus norvegicus [21]): 38 U/mg protein | Carnitine acetyl transferase (Rattus norvegicus [22]): 7 U/mg protein

Cc1cccc(Nc2cc(Cl)nc(S)n2)c1C
Cholesterol (Rattus norvegicus [1]): 76.3 mg 100ml-1 | Alpha-cholesterol (Rattus norvegicus [2]): 73.2% | LD50 [14]: 1840 mg/kg | Triglycerides (Rattus norvegicus [4]): 95.6 mg/100 mL

Cc1cccc(Nc2cc(Cl)nc(OCC(=O)O)n2)c1C
Cholesterol (Rattus norvegicus [23]): <548.8 mg 100ml-1 | Cholesterol (Rattus norvegicus [5]): <57.3 mg 100ml-1 | Alpha-cholesterol (Rattus norvegicus [6]; dose 50 mg/kg): <83.8% | LD50 [14]: 1080 mg/kg | Liver weight (Rattus norvegicus [9]): 6.29 g 100g-1 | Liver weight (Rattus norvegicus [10]; [27]): 4.5 g (100g of body weight)-1 | Triglycerides (Rattus norvegicus [16]): < 67.3 mg/100 mL | Triglycerides (Rattus norvegicus [11]): <215.6 mg 100ml-1 | Body weight (Rattus norvegicus [12]): 245 g | Enoyl-CoA hydratase (Rattus norvegicus [24]): 2.5 µM/min/mg | Palmitoyl-CoA oxid (Rattus norvegicus [25]): 0.088 µM/min/mg | Catalase (Rattus norvegicus [26]): 77 U/mg protein | Carnitine acetyl transferase (Rattus norvegicus [22]): 10 U/mg protein

Cc1cccc(Nc2cc(Cl)nc(SCC(=O)O)n2)c1C [PIRINIXIC ACID]
Alpha-cholesterol (Rattus norvegicus [6]; dose 50 mg/kg): 75.1% | LD50 [14]: 1050 mg/kg | Liver weight (Rattus norvegicus [10]; dose 50 mg/kg): 8.23 g 100g-1 and 8.88 g 100g-1

Cc1cccc(Oc2cc(Cl)nc(SCC(=O)O)n2)c1C
Cholesterol (Rattus norvegicus [5]): <67.7 mg 100ml-1 | Alpha-cholesterol (Rattus norvegicus [6]; dose 50 mg/kg): 77% | LD50 [14]: 1290 mg/kg | Triglycerides (Rattus norvegicus [16]): < 56.4 mg/100 mL

Cc1cccc(N(C)c2cc(Cl)nc(S)n2)c1C
Cholesterol (Rattus norvegicus [1]): 65.8 mg 100ml-1 | Alpha-cholesterol (Rattus norvegicus [2]): 74.4% | LD50 [3]: 1780 mg/kg | Triglycerides (Rattus norvegicus [4]): < 79.1 mg/100 mL

Cc1cccc(N(C)c2cc(Cl)nc(OCC(=O)O)n2)c1C
Cholesterol (Rattus norvegicus [5]): 66.4 mg 100ml-1 | Alpha-cholesterol (Rattus norvegicus [6]; dose 50 mg/kg): 87.2% | LD50 [14]: 1070 mg/kg | Triglycerides (Rattus norvegicus [16]): < 80.7 mg/100 mL
